Measured values published in ChEMBL document CHEMBL3045045, “Antifungal activity of CHE-23C, a dimeric sesquiterpene from Chloranthus henryi” (2009).
≈ marks a conversion by molar mass, not a printed value.

How the values were obtained:
Assay type in all cases: functional
Corticium [1] = assay: Antifungal activity against Corticium sasaki infected compound pre-treated rice plant seedlings through soil application of fungus assessed as rice sheath blight disease control efficacy at 11 ug/mL under greenhouse conditions
In short: (§1)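 Rice seedlings were sprayed to runoff with compound in 1% Tween 20 containing 1% DMSO; controls got Tween 20 with 1% DMSO. After 24 h, fourth-leaf-stage plants were inoculated by adding 7-day-old C. sasaki cultures to the soil. Infected sheath area was scored. Three replicates in randomized complete blocks; % control = 100 × (A−B)/A against the Tween-only control.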

Phytophthora infestans [2] = assay: Antifungal activity against Phytophthora infestans after 48 to 72 hr by agar dilution method
In short: (§2)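 Agar dilution: DMSO stock added to molten medium (potato dextrose agar, or V-8 juice agar) at 0.25–128 μg/mL, 2-fold series. Inoculum was 5 mm mycelial disks from actively growing colony margins pre-grown 3–7 days at 20–25 C. Plates incubated 20–25 C for 24–72 h. MIC = lowest concentration giving complete growth inhibition versus compound-free plate; three repeats.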

Fusarium oxysporum = assay: Antifungal activity against Fusarium oxysporum after 48 to 72 hr by agar dilution method
In short: (§3)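 Agar dilution MIC on field-isolate phytopathogens. Compound in DMSO added to molten potato dextrose agar at 0.25-128 μg/mL (2-fold serial dilution). Inocula were 5 mm mycelial disks cut from actively growing colony margins after 3-7 days at 20-25 C. Plates were incubated at 20-25 C for 24-72 h. MIC is the lowest concentration giving complete growth inhibition versus a no-compound control. Run three times.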

Pyricularia grisea [3] = assay: Antifungal activity against Magnaporthe grisea infected compound pre-treated rice plant seedlings assessed as rice blast disease control efficacy at 100 ug/mL under greenhouse conditions
In short: (§4)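 Rice seedlings at third-leaf stage sprayed to runoff with compound in 1% Tween 20 (water/DMSO 99:1), left 24 h, then sprayed with M. grisea spores (5 × 10^5 spores/mL). Greenhouse; randomized complete block, three replicates; % control = 100×[(A−B)/A] from infected leaf area versus Tween 20/1% DMSO controls.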

Botrytis cinerea [4] = assay: Antifungal activity against Botryotinia fuckeliana infected in compound pre-treated tomato plant seedlings assessed as tomato gray mold disease control efficacy at 100 ug/mL measured 3 days post fungus inoculation under greenhouse conditions
In short: (§5)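 Tomato seedlings were sprayed to runoff with compound in 1% Tween 20 containing 1% DMSO; controls got Tween 20 with 1% DMSO. After 24 h, second-leaf-stage plants were sprayed with B. cinerea spores (10^6/mL) and kept dark at 20 C, 100% RH. Infected leaf area was scored 3 days post-inoculation. Three replicates in randomized complete blocks; % control = 100 × (A−B)/A against the Tween-only control.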

Botrytis cinerea [5] = assay: Antifungal activity against Botryotinia fuckeliana after 48 to 72 hr by agar dilution method; in short: as §3
Pyricularia grisea [6] = assay: Antifungal activity against Magnaporthe grisea after 48 to 72 hr by agar dilution method; in short: as §2
Botrytis cinerea [7] = assay: Antifungal activity against Botryotinia fuckeliana infected in compound pre-treated tomato plant seedlings assessed as tomato gray mold disease control efficacy at 33 ug/mL measured 3 days post fungus inoculation under greenhouse conditions; in short: as §5
Alternaria kikuchiana = assay: Antifungal activity against Alternaria kikuchiana after 48 to 72 hr by agar dilution method; in short: as §3
Botrytis cinerea [8] = assay: Antifungal activity against Botryotinia fuckeliana infected in compound pre-treated tomato plant seedlings assessed as tomato gray mold disease control efficacy at 11 ug/mL measured 3 days post fungus inoculation under greenhouse conditions; in short: as §5
Pichia kudriavzevii = assay: Antifungal activity against Pichia kudriavzevii ATCC 42720 after 48 to 72 hr by agar dilution method
Puccinia recondita [9] = assay: Antifungal activity against Puccinia recondita infected compound pre-treated wheat plant seedlings assessed as wheat leaf rust disease control efficacy at 11 ug/mL under greenhouse conditions
In short: (§6)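 Greenhouse protective assay. Seedlings were sprayed to runoff with compound in 1% Tween 20 containing 1% DMSO; controls got Tween 20 with 1% DMSO. Plants stood 24 h before pathogen inoculation. Infected leaf area was scored. Three replicates in randomized complete blocks; % control = 100 × (A−B)/A against the Tween-only control; means compared by LSD at P = 0.05.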

Blumeria hordei [10] = assay: Antifungal activity against Blumeria graminis f. sp. hordei infected compound pre-treated barley plant seedlings assessed as barley powdery mildew disease control efficacy at 100 ug/mL under greenhouse conditions
In short: (§7)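 Barley or wheat seedlings sprayed to runoff with compound in 1% Tween 20 containing water/DMSO (99:1); controls got Tween 20 with 1% DMSO; left 24 h before inoculation; greenhouse. Pots in randomized complete block, three replicates; infected leaf area averaged and converted to % control = 100×[(A−B)/A] versus Tween-only plants.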

Cryptococcus neoformans = assay: Antifungal activity against Cryptococcus neoformans ATCC 36556 after 48 to 72 hr […]
Phytophthora infestans [11] = assay: Antifungal activity against Phytophthora infestans infected compound pre-treated tomato plant seedlings assessed as tomato late blight disease control efficacy at 100 ug/mL measured after 2 days under greenhouse conditions
In short: (§8)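 Tomato seedlings at second-leaf stage sprayed to runoff with compound in 1% Tween 20 (water/DMSO 99:1), left 24 h, then sprayed with P. infestans zoospore suspension (5 × 10^4 sporangia/mL). Held 1 day at 20 C, 100% RH, then 2 days in growth chamber. Three replicates, randomized blocks; % control from infected area versus Tween 20/1% DMSO controls.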

Phytophthora infestans [12] = assay: Antifungal activity against Phytophthora infestans infected compound pre-treated tomato plant seedlings assessed as tomato late blight disease control efficacy at 11 ug/mL measured after 2 days under greenhouse conditions; in short: as §8
Corticium [13] = assay: Antifungal activity against Corticium sasaki infected compound pre-treated rice plant seedlings through soil application of fungus assessed as rice sheath blight disease control efficacy at 100 ug/mL under greenhouse conditions; in short: as §1
Colletotrichum lagenaria = assay: Antifungal activity against Colletotrichum lagenaria after 48 to 72 hr by agar dilution method; in short: as §3
Puccinia recondita [14] = assay: Antifungal activity against Puccinia recondita infected compound pre-treated wheat plant seedlings assessed as wheat leaf rust disease control efficacy at 100 ug/mL under greenhouse conditions; in short: as §6
Candida tropicalis = assay: Antifungal activity against Candida tropicalis ATCC 13803 after 48 to 72 hr by agar dilution method
Pyricularia grisea [15] = assay: Antifungal activity against Magnaporthe grisea infected compound pre-treated rice plant seedlings assessed as rice blast disease control efficacy at 33 ug/mL under greenhouse conditions; in short: as §4
Candida albicans [16] = assay: Antifungal activity against Candida albicans ATCC 10231 after 48 to 72 hr by agar dilution method
Globisporangium ultimum = assay: Antifungal activity against Pythium ultimum after 48 to 72 hr by agar dilution method; in short: as §3
Corticium [17] = assay: Antifungal activity against Corticium sasaki infected compound pre-treated rice plant seedlings through soil application of fungus assessed as rice sheath blight disease control efficacy at 33 ug/mL under greenhouse conditions; in short: as §1
Rhizoctonia solani = assay: Antifungal activity against Rhizoctonia solani after 48 to 72 hr by agar dilution method; in short: as §3
Clavispora lusitaniae = assay: Antifungal activity against Clavispora lusitaniae ATCC 6258 after 48 to 72 hr by agar dilution method
Puccinia recondita [18] = assay: Antifungal activity against Puccinia recondita infected compound pre-treated wheat plant seedlings assessed as wheat leaf rust disease control efficacy at 33 ug/mL under greenhouse conditions; in short: as §6
Blumeria hordei [19] = assay: Antifungal activity against Blumeria graminis f. sp. hordei infected compound pre-treated barley plant seedlings assessed as barley powdery mildew disease control efficacy at 11 ug/mL under greenhouse conditions; in short: as §6
Phytophthora infestans [20] = assay: Antifungal activity against Phytophthora infestans infected compound pre-treated tomato plant seedlings assessed as tomato late blight disease control efficacy at 33 ug/mL measured after 2 days under greenhouse conditions; in short: as §8
Candida albicans [21] = assay: Antifungal activity against Candida albicans isolate A207 after 48 to 72 hr by agar dilution method
Blumeria hordei [22] = assay: Antifungal activity against Blumeria graminis f. sp. hordei infected compound pre-treated barley plant seedlings assessed as barley powdery mildew disease control efficacy at 33 ug/mL under greenhouse conditions; in short: as §6
Pyricularia grisea [23] = assay: Antifungal activity against Magnaporthe grisea infected compound pre-treated rice plant seedlings assessed as rice blast disease control efficacy at 11 ug/mL under greenhouse conditions; in short: as §4
Phytophthora infestans [24] = assay: Antifungal activity against Phytophthora infestans infected compound pre-treated tomato plant seedlings assessed as tomato late blight disease control efficacy at 50 ug/mL measured after 2 days under greenhouse conditions; in short: as §8
Corticium [25] = assay: Antifungal activity against Corticium sasaki infected compound pre-treated rice plant seedlings through soil application of fungus assessed as rice sheath blight disease control efficacy at 5 ug/mL under greenhouse conditions
In short: (§9)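 Rice seedlings at fourth-leaf stage sprayed to runoff with compound in 1% Tween 20 (water/DMSO 99:1), left 24 h, then inoculated by adding 7-day-old C. sasaki cultures to soil. Greenhouse; three replicates, randomized complete block; % control = 100×[(A−B)/A] from infected sheath area relative to Tween 20/1% DMSO-treated plants.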

Corticium [26] = assay: Antifungal activity against Corticium sasaki infected compound pre-treated rice plant seedlings through soil application of fungus assessed as rice sheath blight disease control efficacy at 50 ug/mL under greenhouse conditions; in short: as §9
Blumeria hordei [27] = assay: Antifungal activity against Blumeria graminis f. sp. hordei infected compound pre-treated barley plant seedlings assessed as barley powdery mildew disease control efficacy at 1 ug/mL under greenhouse conditions; in short: as §7
Puccinia recondita [28] = assay: Antifungal activity against Puccinia recondita infected compound pre-treated wheat plant seedlings assessed as wheat leaf rust disease control efficacy at 20 ug/mL under greenhouse conditions; in short: as §7
Puccinia recondita [29] = assay: Antifungal activity against Puccinia recondita infected compound pre-treated wheat plant seedlings assessed as wheat leaf rust disease control efficacy at 50 ug/mL under greenhouse conditions; in short: as §7
Botrytis cinerea [30] = assay: Antifungal activity against Botryotinia fuckeliana infected in compound pre-treated tomato plant seedlings assessed as tomato gray mold disease control efficacy at 5 ug/mL measured 3 days post fungus inoculation under greenhouse conditions
Botrytis cinerea [31] = assay: Antifungal activity against Botryotinia fuckeliana infected in compound pre-treated tomato plant seedlings assessed as tomato gray mold disease control efficacy at 50 ug/mL measured 3 days post fungus inoculation under greenhouse conditions
Phytophthora infestans [32] = assay: Antifungal activity against Phytophthora infestans infected compound pre-treated tomato plant seedlings assessed as tomato late blight disease control efficacy at 2 ug/mL measured after 2 days under greenhouse conditions; in short: as §8
Phytophthora infestans [33] = assay: Antifungal activity against Phytophthora infestans infected compound pre-treated tomato plant seedlings assessed as tomato late blight disease control efficacy at 10 ug/mL measured after 2 days under greenhouse conditions; in short: as §8

SMILES: C/C=C(\C)C(=O)OC[C@]1(O)[C@H]2C[C@H]2[C@]2(C)[C@@H]3CC4=C5[C@H](/C(=C(/C)C(=O)OC)C(=O)[C@H](O)[C@@]5(C)[C@@H]5C[C@H]45)[C@@]34OC(=O)C(COC(C)=O)=C4C[C@@H]12
- Efficacy (Corticium [1]): 50%
- MIC (Phytophthora infestans [2]): 32 mg/L (≈ 47.3 µM)
- MIC (Fusarium oxysporum): 16 mg/L (≈ 23.6 µM)
- Efficacy (Pyricularia grisea [3]): 72%
- Efficacy (Botrytis cinerea [4]): 36%
- MIC (Botrytis cinerea [5]): 8 mg/L (≈ 11.8 µM)
- MIC (Pyricularia grisea [6]): 4 mg/L (≈ 5.91 µM)
- Efficacy (Botrytis cinerea [7]): 14%
- MIC (Alternaria kikuchiana): 8 mg/L (≈ 11.8 µM)
- Efficacy (Botrytis cinerea [8]): 7.2%
- MIC (Pichia kudriavzevii): 128 mg/L (≈ 189 µM)
- Efficacy (Puccinia recondita [9]): 80%
- Efficacy (Blumeria hordei [10]): 17%
- MIC (Cryptococcus neoformans): 16 mg/L (≈ 23.6 µM)
- Efficacy (Phytophthora infestans [11]): 93%
- Efficacy (Phytophthora infestans [12]): 29%
- Efficacy (Corticium [13]): 69%
- MIC (Colletotrichum lagenaria): 8 mg/L (≈ 11.8 µM)
- Efficacy (Puccinia recondita [14]): 100%
- MIC (Candida tropicalis): > 128 mg/L
- Efficacy (Pyricularia grisea [15]): 50%
- MIC (Candida albicans [16]): 64 mg/L (≈ 94.6 µM)
- MIC (Globisporangium ultimum): 1 mg/L (≈ 1.48 µM)
- Efficacy (Corticium [17]): 50%
- MIC (Rhizoctonia solani): 16 mg/L (≈ 23.6 µM)
- MIC (Clavispora lusitaniae): 128 mg/L (≈ 189 µM)
- Efficacy (Puccinia recondita [18]): 87%
- Efficacy (Blumeria hordei [19]): 0%
- Efficacy (Phytophthora infestans [20]): 91%
- MIC (Candida albicans [21]): 8 mg/L (≈ 11.8 µM)
- Efficacy (Blumeria hordei [22]): 0%
- Efficacy (Pyricularia grisea [23]): 67%

SMILES: N#Cc1c(Cl)c(Cl)c(Cl)c(C#N)c1Cl [CHLOROTHALONIL]
- Efficacy (Phytophthora infestans [24]): 94%
- Efficacy (Phytophthora infestans [11]): 100%

SMILES: OCC1=C[C@H](N[C@H]2C[C@H](CO)[C@@H](O[C@@H]3O[C@H](CO)[C@@H](O)[C@H](O)[C@H]3O)[C@H](O)[C@H]2O)[C@H](O)[C@@H](O)[C@@H]1O [VALIDAMYCIN]
- Efficacy (Corticium [25]): 75%
- Efficacy (Corticium [26]): 100%

SMILES: CCCCNC(=O)n1c(NC(=O)OC)nc2ccccc21 [BENOMYL]
- Efficacy (Blumeria hordei [27]): 90%
- Efficacy (Blumeria hordei [10]): 100%

SMILES: CC1=C(C(=O)Nc2ccccc2)SCCO1 [CARBOXIN]
- Efficacy (Puccinia recondita [28]): 43%
- Efficacy (Puccinia recondita [29]): 100%

SMILES: N#Cc1c[nH]cc1-c1cccc2c1OC(F)(F)O2 [FLUDIOXONIL]
- Efficacy (Botrytis cinerea [30]): 82%
- Efficacy (Botrytis cinerea [31]): 100%

SMILES: COc1ccc(C(=CC(=O)N2CCOCC2)c2ccc(Cl)cc2)cc1OC [DIMETHOMORPH]
- Efficacy (Phytophthora infestans [32]): 64%
- Efficacy (Phytophthora infestans [33]): 100%
